ChEMBL document CHEMBL4376878, “Potent Thiophene Antagonists of Human Complement C3a Receptor with Anti-Inflammatory Activity” (J Med Chem, 2020)

Legend:
[1] = biological target: T1, C3a anaphylatoxin chemotactic receptor (Homo sapiens) (UniProt Q16581); assay: Potency index, ratio of SB290157 IC50 to test compound IC50 for antagonist activity at C3a receptor in human LAD2 cells assessed as inhibition of C3a-induced beta-hexosaminidase release; format: cell-based
T1 sequence (whole entry): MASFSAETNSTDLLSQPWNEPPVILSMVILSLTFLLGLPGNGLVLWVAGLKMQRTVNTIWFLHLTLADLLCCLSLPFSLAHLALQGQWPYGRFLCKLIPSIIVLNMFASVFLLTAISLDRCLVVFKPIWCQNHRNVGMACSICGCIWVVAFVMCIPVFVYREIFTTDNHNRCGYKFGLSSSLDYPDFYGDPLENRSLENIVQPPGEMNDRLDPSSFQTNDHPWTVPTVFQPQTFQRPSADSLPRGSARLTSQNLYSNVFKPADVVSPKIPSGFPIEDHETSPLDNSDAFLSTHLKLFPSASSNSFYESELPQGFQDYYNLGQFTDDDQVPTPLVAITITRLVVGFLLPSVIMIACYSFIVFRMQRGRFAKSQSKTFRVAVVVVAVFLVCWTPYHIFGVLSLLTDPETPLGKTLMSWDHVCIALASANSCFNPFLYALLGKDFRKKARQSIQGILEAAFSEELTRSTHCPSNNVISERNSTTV

[2] = Clearance in Wistar rat at 1 mg/kg, iv by LC-MS/MS analysis; format: ADME, organism-based; conditions: in vivo
In short: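 Male Wistar rats with jugular vein catheter, fasted overnight; dosed p.o. by gavage in olive oil or i.v. via catheter in 50% DMSO. Blood drawn from conscious unrestrained rats 5 min before dosing, then 5, 15, 30 min and 1–8 h after. Volume replaced with heparinized saline. Rats fed after 4 h sample. n = 3 per route.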

Rattus norvegicus = assay: Antiinflammatory activity in Wistar rat model of BR103-induced paw edema assessed as reduction in hind paw swelling at 30 mg/kg, po administered via gavage pretreated for 6 to 8 hrs followed by BR103 challenge and measured after 30 mins by digital caliper method relative to control; format: functional; design: scale not given: the % may be the effect or the level left
In short: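 For duration of action, antagonist was given at 30 mg/kg by oral gavage in olive oil at 1, 2, 4, 6, 8 or 12 h before intraplantar BR103 (350 μg/paw) in male Wistar rats. Controls received olive oil 2 h before challenge. Paw thickness and width were measured with calipers at 0 and 0.5 h; n = 3 per group.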

Cc1cc(C(c2ccc(Cl)cc2)c2ccc(Cl)cc2)sc1C(=O)N[C@@H](CCCNC(=N)N)C(=O)O
Ratio IC50 [1]: 100 | clearance [2]: 4.4 mL/min/kg | Activity (Rattus norvegicus): 85%
